Test results as given in ChEMBL document CHEMBL3608301, “Phenolic Compounds from Atriplex littoralis and Their Radiation-Mitigating Activity” (J Nat Prod, 2015).

Experiments:
[1] = test system: PBL; assay: Radioprotective activity in 2-Gy gamma irradiated human PBL assessed as frequency of micronuclei at 7 uM treated for 2 to 19 hrs followed by compound washout measured after 72 hrs by cytochalasin-B-blocked micronucleus assay relative to control; assay type: functional
In short: (§1)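 Venous blood from five healthy male volunteers was γ-irradiated at 2 Gy (0.45 Gy/min) at room temperature and cultured. Compounds (0.8−7.4 μM final) were added 2 to 19 h after irradiation, at 37 °C. Cultures were then rinsed and moved to fresh RPMI 1640 for 72 h. Cytokinesis-block micronucleus assay: ≥1000 binucleated cells scored per sample (Countryman–Heddle criteria). Controls were non-treated irradiated cultures; one-way ANOVA with Tukey test.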

[2] = test system: PBL; assay: Radioprotective activity in 2-Gy gamma irradiated human PBL assessed as incidence of micronuclei in binucleated cells at 3.5 uM treated for 2 to 19 hrs followed by compound washout measured after 72 hrs by cytochalasin-B-blocked micronucleus assay (reference value: 1.2 +/- 0.03); assay type: functional; in short: as §1
[3] = test system: PBL; assay: Toxicity in 2-Gy gamma irradiated human PBL assessed as cytokinesis-block proliferation index at 7 uM treated for 2 to 19 hrs followed by compound washout measured after 72 hrs (reference value: 1.6 +/- 0.1); assay type: cell-based
[4] = test system: PBL; assay: Toxicity in 2-Gy gamma irradiated human PBL assessed as cytokinesis-block proliferation index at 1.8 uM treated for 2 to 19 hrs followed by compound washout measured after 72 hrs (reference value: 1.6 +/- 0.1); assay type: cell-based
[5] = test system: PBL; assay: Radioprotective activity in 2-Gy gamma irradiated human PBL assessed as incidence of micronuclei in binucleated cells at 7 uM treated for 2 to 19 hrs followed by compound washout measured after 72 hrs by cytochalasin-B-blocked micronucleus assay (reference value: 1.2 +/- 0.03); assay type: functional; in short: as §1
[6] = test system: PBL; assay: Radioprotective activity in 2-Gy gamma irradiated human PBL assessed as incidence of micronuclei in 1000 binucleated cells at 3.5 uM treated for 2 to 19 hrs followed by compound washout measured after 72 hrs by cytochalasin-B-blocked micronucleus assay (reference value: 183 +/- 9.6); assay type: functional; in short: as §1
[7] = test system: PBL; assay: Radioprotective activity in 2-Gy gamma irradiated human PBL assessed as frequency of micronuclei at 1.8 uM treated for 2 to 19 hrs followed by compound washout measured after 72 hrs by cytochalasin-B-blocked micronucleus assay relative to control; assay type: functional; in short: as §1
[8] = test system: PBL; assay: Radioprotective activity in 2-Gy gamma irradiated human PBL assessed as binucleated cells with micronuclei at 1.8 uM treated for 2 to 19 hrs followed by compound washout measured after 72 hrs by cytochalasin-B-blocked micronucleus assay (reference value: 15.5 +/- 0.6%); assay type: functional; in short: as §1
[9] = test system: PBL; assay: Toxicity in 2-Gy gamma irradiated human PBL assessed as cytokinesis-block proliferation index at 3.5 uM treated for 2 to 19 hrs followed by compound washout measured after 72 hrs (reference value: 1.6 +/- 0.1); assay type: cell-based
[10] = test system: PBL; assay: Radioprotective activity in 2-Gy gamma irradiated human PBL assessed as binucleated cells with micronuclei at 7 uM treated for 2 to 19 hrs followed by compound washout measured after 72 hrs by cytochalasin-B-blocked micronucleus assay (reference value: 15.5 +/- 0.6%); assay type: functional; in short: as §1
[11] = test system: PBL; assay: Radioprotective activity in 2-Gy gamma irradiated human PBL assessed as incidence of micronuclei in 1000 binucleated cells at 7 uM treated for 2 to 19 hrs followed by compound washout measured after 72 hrs by cytochalasin-B-blocked micronucleus assay (reference value: 183 +/- 9.6); assay type: functional; in short: as §1
[12] = test system: PBL; assay: Radioprotective activity in 2-Gy gamma irradiated human PBL assessed as frequency of micronuclei at 3.5 uM treated for 2 to 19 hrs followed by compound washout measured after 72 hrs by cytochalasin-B-blocked micronucleus assay relative to control; assay type: functional; in short: as §1
[13] = test system: PBL; assay: Radioprotective activity in 2-Gy gamma irradiated human PBL assessed as incidence of micronuclei in 1000 binucleated cells at 1.8 uM treated for 2 to 19 hrs followed by compound washout measured after 72 hrs by cytochalasin-B-blocked micronucleus assay (reference value: 183 +/- 9.6); assay type: functional; in short: as §1
[14] = test system: PBL; assay: Radioprotective activity in 2-Gy gamma irradiated human PBL assessed as incidence of micronuclei in binucleated cells at 1.8 uM treated for 2 to 19 hrs followed by compound washout measured after 72 hrs by cytochalasin-B-blocked micronucleus assay (reference value: 1.2 +/- 0.03); assay type: functional; in short: as §1
[15] = test system: PBL; assay: Radioprotective activity in 2-Gy gamma irradiated human PBL assessed as binucleated cells with micronuclei at 3.5 uM treated for 2 to 19 hrs followed by compound washout measured after 72 hrs by cytochalasin-B-blocked micronucleus assay (reference value: 15.5 +/- 0.6%); assay type: functional; in short: as §1
[16] = test system: PBL; assay: Radioprotective activity in 2-Gy gamma irradiated human PBL assessed as incidence of micronuclei in binucleated cells at 3.7 uM treated for 2 to 19 hrs followed by compound washout measured after 72 hrs by cytochalasin-B-blocked micronucleus assay (reference value: 1.2 +/- 0.03); assay type: functional; in short: as §1
[17] = test system: PBL; assay: Radioprotective activity in 2-Gy gamma irradiated human PBL assessed as incidence of micronuclei in 1000 binucleated cells at 3.7 uM treated for 2 to 19 hrs followed by compound washout measured after 72 hrs by cytochalasin-B-blocked micronucleus assay (reference value: 183 +/- 9.6); assay type: functional
In short: (§2)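 Venous blood from five healthy male volunteers was gamma-irradiated at 2 Gy (0.45 Gy/min) at room temperature, then cultured. Compounds (0.8–7.4 μM final) were added after irradiation for 19 h at 37 °C. Cells were rinsed and moved to fresh RPMI 1640 for 72 h. At least 1000 binucleated cells per sample were scored for micronuclei and CBPI calculated. Analysis used one-way ANOVA with Tukey test.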

[18] = test system: PBL; assay: Toxicity in 2-Gy gamma irradiated human PBL assessed as cytokinesis-block proliferation index at 7.4 uM treated for 2 to 19 hrs followed by compound washout measured after 72 hrs (reference value: 1.6 +/- 0.1); assay type: cell-based
[19] = test system: PBL; assay: Radioprotective activity in 2-Gy gamma irradiated human PBL assessed as incidence of micronuclei in binucleated cells at 7.4 uM treated for 2 to 19 hrs followed by compound washout measured after 72 hrs by cytochalasin-B-blocked micronucleus assay (reference value: 1.2 +/- 0.03); assay type: functional; in short: as §1
[20] = test system: PBL; assay: Radioprotective activity in 2-Gy gamma irradiated human PBL assessed as binucleated cells with micronuclei at 3.7 uM treated for 2 to 19 hrs followed by compound washout measured after 72 hrs by cytochalasin-B-blocked micronucleus assay (reference value: 15.5 +/- 0.6%); assay type: functional; in short: as §1
[21] = test system: PBL; assay: Radioprotective activity in 2-Gy gamma irradiated human PBL assessed as frequency of micronuclei at 3.7 uM treated for 2 to 19 hrs followed by compound washout measured after 72 hrs by cytochalasin-B-blocked micronucleus assay relative to control; assay type: functional; in short: as §1
[22] = test system: PBL; assay: Radioprotective activity in 2-Gy gamma irradiated human PBL assessed as incidence of micronuclei in 1000 binucleated cells at 7.4 uM treated for 2 to 19 hrs followed by compound washout measured after 72 hrs by cytochalasin-B-blocked micronucleus assay (reference value: 183 +/- 9.6); assay type: functional; in short: as §2
[23] = test system: PBL; assay: Toxicity in 2-Gy gamma irradiated human PBL assessed as cytokinesis-block proliferation index at 3.7 uM treated for 2 to 19 hrs followed by compound washout measured after 72 hrs (reference value: 1.6 +/- 0.1); assay type: cell-based
[24] = test system: PBL; assay: Radioprotective activity in 2-Gy gamma irradiated human PBL assessed as binucleated cells with micronuclei at 7.4 uM treated for 2 to 19 hrs followed by compound washout measured after 72 hrs by cytochalasin-B-blocked micronucleus assay (reference value: 15.5 +/- 0.6%); assay type: functional; in short: as §1
[25] = test system: PBL; assay: Radioprotective activity in 2-Gy gamma irradiated human PBL assessed as frequency of micronuclei at 7.4 uM treated for 2 to 19 hrs followed by compound washout measured after 72 hrs by cytochalasin-B-blocked micronucleus assay relative to control; assay type: functional; in short: as §1

For `OC[C@H]1O[C@@H](OCc2ccc(O)cc2)[C@H](O)[C@@H](O)[C@@H]1O`, the Activity [1] was 87%, the Activity [2] was 1.2 and the Activity [3] was 1.7. For the same compound, the Activity [4] was 1.7, the Activity [5] was 1.2 and the Activity [6] was 155.7. For the same compound, the Activity [7] was 85.5%, the Activity [8] was 13.1% and the Activity [9] was 1.8. The Activity [10] was 13.6%, the Activity [11] was 159.2 and the Activity [12] was 85.1%. The Activity [13] was 156.4, the Activity [14] was 1.2 and the Activity [15] was 13.1%.
For `OC[C@H]1O[C@@H](Oc2ccc(O)cc2)[C@H](O)[C@@H](O)[C@@H]1O` [ARBUTIN], the Activity [4] was 1.7, the Activity [16] was 1.3 and the Activity [7] was 104.5%. It also gave an Activity [17] of 189.3, an Activity [8] of 15.1% and an Activity [18] of 1.6. For the same compound, the Activity [19] was 1.2, the Activity [20] was 15% and the Activity [13] was 191.2. It also gave an Activity [21] of 103.4%, an Activity [14] of 1.3 and an Activity [22] of 197.2. For the same compound, the Activity [23] was 1.8, the Activity [24] was 15.8% and the Activity [25] was 107.8%.
